The target of assay [1] is Disintegrin and metalloproteinase domain-containing protein 17 (Homo sapiens, UniProt P78536). Briefly: Inhibition of human TACE.
Assay [2] relates to RAW264.7. Kind of assay: Inhibition of TNFalpha production in mouse RAW264.7 cells after 24 hrs by ELISA. It is filed as functional, cell-based. The conditions noted are these: RAW264.7, 24 h. An outline of the steps:
(§1)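 RAW264.7 cells cultured with inhibitors for 24 h. Secreted TNF-α in culture supernatant quantified by ELISA following the kit instructions. IC50 values are means of three experiments; line 3 is the single-concentration 10 μM result.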

In assay [3] the test system is RAW264.7. Kind of assay: Inhibition of NO production in mouse RAW264.7 cells at 10 uM after 24 hrs by ELISA. The conditions noted are these: in the assay text read “by Griess assay” for “by ELISA”. It counts as functional, cell-based. The method, boiled down:
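RAW264.7 cells cultured with inhibitors for 24 h. NO2- accumulation in medium taken as NO output: supernatant mixed 1:1 with Griess reagent (1% sulfanilamide, 0.1% naphthylethylenediamine dihydrochloride, 2% phosphoric acid), 10 min at room temperature, absorbance at 540 nm against a NaNO2 standard curve. Single concentration 10 μM. Means of three experiments.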

The target in assay [4] is Matrix metalloproteinase-9 (Homo sapiens, UniProt P14780). Kind of assay: Inhibition of human recombinant MMP9. The method, boiled down: (§2)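 Recombinant human MMP-2 or MMP-9 catalytic domain with fluorogenic quenched peptide Mca-Pro-Leu-Gly-Leu-Dpa-Ala-Arg-NH2. Cleavage releases Mca. Fluorescence read at excitation 324, emission 420, and the rate of emission change is taken as enzyme activity. IC50 values are means of three experiments.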

The target of assay [5] is 72 kDa type IV collagenase (Homo sapiens, UniProt P08253). Kind of assay: Inhibition of human recombinant MMP2. An outline of the steps:
as §2

Assay [6] concerns RAW264.7. Kind of assay: Inhibition of TNFalpha production in mouse RAW264.7 cells at 10 uM after 24 hrs by ELISA. It is filed as functional, cell-based. An outline of the steps: as §1

Matrix metalloproteinase-9, sequence (P14780 whole entry, the tested form may be a part): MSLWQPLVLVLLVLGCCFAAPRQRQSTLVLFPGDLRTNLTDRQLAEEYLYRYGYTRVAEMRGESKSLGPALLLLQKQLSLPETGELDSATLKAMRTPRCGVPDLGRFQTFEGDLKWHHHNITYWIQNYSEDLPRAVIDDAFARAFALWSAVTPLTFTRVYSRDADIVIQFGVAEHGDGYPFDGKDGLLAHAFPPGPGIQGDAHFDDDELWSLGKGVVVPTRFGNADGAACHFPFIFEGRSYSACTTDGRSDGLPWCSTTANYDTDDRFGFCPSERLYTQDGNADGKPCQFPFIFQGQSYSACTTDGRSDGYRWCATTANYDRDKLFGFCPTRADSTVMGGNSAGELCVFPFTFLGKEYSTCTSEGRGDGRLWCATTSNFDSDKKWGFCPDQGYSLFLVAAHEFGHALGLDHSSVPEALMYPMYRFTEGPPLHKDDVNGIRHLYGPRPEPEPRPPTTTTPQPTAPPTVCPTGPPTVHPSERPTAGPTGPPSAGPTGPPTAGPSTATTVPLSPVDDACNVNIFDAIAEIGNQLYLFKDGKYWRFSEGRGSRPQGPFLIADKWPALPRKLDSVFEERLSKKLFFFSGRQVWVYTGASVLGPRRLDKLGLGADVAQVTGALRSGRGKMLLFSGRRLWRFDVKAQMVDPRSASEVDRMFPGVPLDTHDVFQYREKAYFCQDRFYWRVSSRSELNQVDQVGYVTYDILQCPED
72 kDa type IV collagenase, sequence (P08253 whole entry): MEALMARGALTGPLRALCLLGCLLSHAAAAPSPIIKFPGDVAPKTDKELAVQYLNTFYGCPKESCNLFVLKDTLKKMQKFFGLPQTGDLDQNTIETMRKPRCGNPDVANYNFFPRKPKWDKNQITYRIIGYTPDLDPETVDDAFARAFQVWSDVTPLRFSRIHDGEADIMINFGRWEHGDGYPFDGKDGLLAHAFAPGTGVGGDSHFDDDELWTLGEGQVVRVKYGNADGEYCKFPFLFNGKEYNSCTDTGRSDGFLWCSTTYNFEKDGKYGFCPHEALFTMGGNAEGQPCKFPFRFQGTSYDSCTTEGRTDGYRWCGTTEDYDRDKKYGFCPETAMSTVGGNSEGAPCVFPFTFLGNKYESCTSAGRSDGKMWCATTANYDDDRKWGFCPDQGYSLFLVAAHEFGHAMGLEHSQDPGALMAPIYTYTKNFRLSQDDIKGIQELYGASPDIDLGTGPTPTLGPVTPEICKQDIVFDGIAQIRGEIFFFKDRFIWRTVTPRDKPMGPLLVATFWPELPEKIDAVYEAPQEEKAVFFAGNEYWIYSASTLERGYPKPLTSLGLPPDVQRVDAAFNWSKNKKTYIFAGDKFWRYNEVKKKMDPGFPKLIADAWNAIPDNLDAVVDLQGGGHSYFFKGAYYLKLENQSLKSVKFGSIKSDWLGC
Disintegrin and metalloproteinase domain-containing protein 17, sequence (P78536 whole entry, the tested form may be a part): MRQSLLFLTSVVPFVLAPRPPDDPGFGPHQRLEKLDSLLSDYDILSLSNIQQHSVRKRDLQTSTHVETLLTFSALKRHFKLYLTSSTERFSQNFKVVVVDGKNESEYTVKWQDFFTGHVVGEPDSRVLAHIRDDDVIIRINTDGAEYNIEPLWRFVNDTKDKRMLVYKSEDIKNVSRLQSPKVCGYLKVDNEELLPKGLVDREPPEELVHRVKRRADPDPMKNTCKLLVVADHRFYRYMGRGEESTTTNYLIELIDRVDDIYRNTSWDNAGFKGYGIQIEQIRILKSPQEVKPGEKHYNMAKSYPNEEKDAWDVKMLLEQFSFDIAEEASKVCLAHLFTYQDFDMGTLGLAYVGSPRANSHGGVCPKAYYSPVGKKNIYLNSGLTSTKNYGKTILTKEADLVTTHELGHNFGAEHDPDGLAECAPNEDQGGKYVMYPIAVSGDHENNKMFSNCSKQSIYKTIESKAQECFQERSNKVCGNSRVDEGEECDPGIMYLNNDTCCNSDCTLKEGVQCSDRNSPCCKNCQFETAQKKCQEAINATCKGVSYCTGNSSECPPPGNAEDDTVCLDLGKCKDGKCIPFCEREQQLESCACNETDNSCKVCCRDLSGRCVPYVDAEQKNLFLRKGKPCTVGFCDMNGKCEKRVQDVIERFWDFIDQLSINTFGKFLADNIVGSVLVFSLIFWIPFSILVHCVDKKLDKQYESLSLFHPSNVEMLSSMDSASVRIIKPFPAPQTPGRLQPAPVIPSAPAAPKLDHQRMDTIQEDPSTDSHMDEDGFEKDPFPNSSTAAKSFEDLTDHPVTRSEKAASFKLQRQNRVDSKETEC

With `COc1ccc2oc(=O)c(CCC(=O)NO)cc2c1`, the IC50 in assay [1] is 110 nM; in assay [2], 2210 nM; in assay [3], “Not Active”; in assay [4] it was 5660 nM; in assay [5], 590 nM.

With `CC(C)(C)c1ccc2oc(=O)c(CCC(=O)NO)cc2c1`, the IC50 in assay [1] is 12400 nM; in assay [6], “Not Active”; in assay [3] it was “Not Active”.

For `C=CCC(Cc1cc2cc(C)ccc2oc1=O)C(=O)NO` (configuration not stated), the results for the IC50 in assay [1], in assay [2] and in assay [3] were 30 nM, 520 nM and “Not Active”, respectively.

On to `O=C(CCc1cc2ccccc2oc1=O)NO`, for which the half-maximal inhibitory concentration (IC50) in assay [1] is 150 nM; in assay [2], 5640 nM; in assay [3], “Not Active”; in assay [4], 1410 nM; in assay [5] it was 200 nM.

As to `Cc1ccc2oc(=O)c(CC(Cc3ccccc3)C(=O)NO)cc2c1` (configuration not stated), the IC50 in assay [1] is 5 nM; in assay [2], 540 nM; in assay [3], “Not Active”.

For `C/C=C/C=C\C=C1\C=C(CCC(=O)NO)C(=O)OC1`, the IC50 in assay [1] is 28 nM; in assay [2], 8800 nM; in assay [3], “Not Active”; in assay [4], 23 nM; in assay [5] it was 6 nM.

For `COc1ccc2oc(=O)c(CC(C)C(=O)NO)cc2c1` (configuration not stated), the IC50 in assay [1] was 36 nM; in assay [2] it was 220 nM; in assay [3], “Not Active”.

Regarding `O=C(CCc1cc2cc(Cl)ccc2oc1=O)NO`, the IC50 in assay [1] is 550 nM; in assay [2] it was 25600 nM; in assay [3], “Not Active”; in assay [4], 16400 nM; in assay [5], 1470 nM.

`O=C(CCc1cc2cc(Br)ccc2oc1=O)NO`: the IC50 in assay [1] was 840 nM; in assay [2] it was 13000 nM; in assay [3], “Not Active”; in assay [4], 24500 nM; in assay [5] it was 860 nM.

For the molecule `Cc1ccc2oc(=O)c(CC(C)C(=O)NO)cc2c1` (configuration not stated), the IC50 in assay [1] was 3 nM; in assay [2], 320 nM; in assay [3], “Not Active”; in assay [4], over 10000 nM; in assay [5], 1040 nM.

As to `Cc1ccc2oc(=O)c(CCC(=O)NO)cc2c1`, the concentration for half-maximal inhibition (IC50) in assay [1] is 60 nM; in assay [2], 1300 nM; in assay [3], “Not Active”; in assay [4] it was 3050 nM; in assay [5], 230 nM.

The values above are taken from ChEMBL document CHEMBL1140764, “Chromen-based TNF-alpha converting enzyme (TACE) inhibitors: design, synthesis, and biological evaluation” (Bioorg Med Chem, 2008).
